# From ChEMBL document CHEMBL2346664, “Synthesis, characterization and in vitro anticancer evaluation of novel 1,2,4-triazolin-3-one derivatives” (2013)
# How the values were obtained:
# Format in all cases: functional
# SF-539 [1] = assay: Growth inhibition of human SF539 cells assessed as growth inhibition at 10 uM after 48 hrs by sulforhodamine B assay; conditions: SF-539, 48 h, read-out: GI
# MOLT-4 = assay: Growth inhibition of human MOLT4 cells assessed as cell growth at 10 '-6 M after 48 hrs by sulforhodamine B assay; conditions: MOLT-4, 48 h, read-out: Activity
# SF-539 [2] = assay: Growth inhibition of human SF539 cells after 48 hrs by sulforhodamine B assay; conditions: SF-539, 48 h
# SNB-19 = assay: Growth inhibition of human SNB19 cells assessed as cell growth at 10 '-8 M after 48 hrs by sulforhodamine B assay; conditions: SNB-19, 48 h, read-out: Activity
# CAKI-1 = assay: Growth inhibition of human CAKI-1 cells assessed as cell growth at 10 '-8 M after 48 hrs by sulforhodamine B assay; conditions: CAKI-1, 48 h, read-out: Activity
# Procedure, shortened: (§1)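 Percent growth at each of the five concentrations of the 48 h continuous-exposure NCI SRB screen. Drug stocks were in DMSO at 400× the top final concentration and diluted in medium with gentamicin. Growth was calculated as [(Ti-Tz)/(C-Tz)]×100 when Ti ≥ Tz, or [(Ti-Tz)/Tz]×100 when Ti < Tz. Tz plates were fixed at drug addition; untreated wells served as control. Absorbance was read at 515 nm.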
# HCT-15 = assay: Growth inhibition of human HCT15 cells assessed as cell growth at 10 '-8 M after 48 hrs by sulforhodamine B assay; conditions: HCT-15, 48 h, read-out: Activity
# DU-145 [3] = assay: Growth inhibition of human DU145 cells assessed as growth inhibition at 10 uM after 48 hrs by sulforhodamine B assay; conditions: DU-145, 48 h, read-out: GI
# SK-OV-3 = assay: Growth inhibition of human SKOV3 cells assessed as growth inhibition at 10 uM after 48 hrs by sulforhodamine B assay; conditions: SK-OV-3, 48 h, read-out: GI
# SF-268 = assay: Growth inhibition of human SF268 cells after 48 hrs by sulforhodamine B assay; conditions: SF-268, 48 h
# BT-549 [4] = assay: Growth inhibition of human BT549 cells assessed as cell growth at 10 '-5 M after 48 hrs by sulforhodamine B assay; conditions: BT-549, 48 h, read-out: Activity; procedure, shortened: as §1
# SNB-75 [5] = assay: Growth inhibition of human SNB75 cells assessed as growth inhibition at 10 uM after 48 hrs by sulforhodamine B assay; conditions: SNB-75, 48 h, read-out: GI
# T47D [6] = assay: Growth inhibition of human T47D cells assessed as cell growth at 10 '-6 M after 48 hrs by sulforhodamine B assay; conditions: read-out: Activity
# SR [7] = assay: Growth inhibition of human SR cells after 48 hrs by sulforhodamine B assay
# SNB-75 [8] = assay: Growth inhibition of human SNB75 cells after 48 hrs by sulforhodamine B assay; conditions: SNB-75, 48 h, read-out: LD50 (the source's name)
# OVCAR-5 = assay: Growth inhibition of human OVCAR5 cells after 48 hrs by sulforhodamine B assay; conditions: OVCAR-5, 48 h
# MDA-MB-231 = assay: Growth inhibition of human MDA-MB-231 cells assessed as cell growth at 10 '-7 M after 48 hrs by sulforhodamine B assay; conditions: MDA-MB-231, 48 h, read-out: Activity
# [9] = Growth inhibition of human Hs 578T cells assessed as cell growth at 10 '-5 M after 48 hrs by sulforhodamine B assay; conditions: read-out: Activity
# SNB-75 [10] = assay: Growth inhibition of human SNB75 cells assessed as cell growth at 10 '-6 M after 48 hrs by sulforhodamine B assay; conditions: SNB-75, 48 h, read-out: Activity
# M14 = assay: Growth inhibition of human M14 cells after 48 hrs by sulforhodamine B assay; conditions: M14, 48 h
# Procedure, shortened: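 NCI 60-cell-line five-dose screen. Cells were plated at 5,000–40,000/well by doubling time and grown 24 h at 37 °C, 5% CO2. Time-zero plates were TCA-fixed. Drug from DMSO stock was tested at 0.01, 0.1, 1, 10 and 100 µM final for 48 h continuous exposure. Read-out was SRB at 515 nm. GI50 is the concentration giving 50% reduction in net protein increase versus untreated control.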
# BT-549 [11] = assay: Growth inhibition of human BT549 cells assessed as cell growth at 10 '-6 M after 48 hrs by sulforhodamine B assay; conditions: BT-549, 48 h, read-out: Activity; procedure, shortened: as §1
# OVCAR-3 [12] = assay: Growth inhibition of human OVCAR3 cells after 48 hrs by sulforhodamine B assay; conditions: OVCAR-3, 48 h, read-out: LD50 (the source's name)
# RPMI-8226 = assay: Growth inhibition of human RPMI8226 cells assessed as cell growth at 10 '-8 M after 48 hrs by sulforhodamine B assay; conditions: RPMI-8226, 48 h, read-out: Activity
# OVCAR-3 [13] = assay: Growth inhibition of human OVCAR3 cells assessed as growth inhibition at 10 uM after 48 hrs by sulforhodamine B assay; conditions: OVCAR-3, 48 h, read-out: GI
# 786-0 = assay: Growth inhibition of human 786-0 cells assessed as cell growth at 10 '-7 M after 48 hrs by sulforhodamine B assay; conditions: 786-0, 48 h, read-out: Activity; procedure, shortened: as §1
# IGROV-1 = assay: Growth inhibition of human IGROV1 cells assessed as cell growth at 10 '-6 M after 48 hrs by sulforhodamine B assay; conditions: IGROV-1, 48 h, read-out: Activity
# SR [14] = assay: Growth inhibition of human SR cells assessed as cell growth at 10 '-8 M after 48 hrs by sulforhodamine B assay; conditions: read-out: Activity
# T47D [15] = assay: Growth inhibition of human T47D cells assessed as cell growth at 10 '-4 M after 48 hrs by sulforhodamine B assay; conditions: read-out: Activity
# DU-145 [16] = assay: Growth inhibition of human DU145 cells assessed as cell growth at 10 '-4 M after 48 hrs by sulforhodamine B assay; conditions: DU-145, 48 h, read-out: Activity
# [17] = Growth inhibition of human HCC2998 cells assessed as cell growth at 10 '-6 M after 48 hrs by sulforhodamine B assay; conditions: HCC 2998, 48 h, read-out: Activity
# HL-60(TB) = assay: Growth inhibition of human HL-60(TB) cells after 48 hrs by sulforhodamine B assay; conditions: HL-60, 48 h
# Procedure, shortened: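 NCI 60-cell-line five-dose screen over 0.01, 0.1, 1, 10 and 100 µM, with 48 h continuous exposure at 37 °C and 5% CO2 after 24 h pre-incubation (5,000–40,000 cells/well). Cells were TCA-fixed (10% final for adherent, 16% for suspension), stained with SRB and read at 515 nm. GI50 was solved from [(Ti−Tz)/(C−Tz)]×100 = 50 against time-zero plates.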
# [18] = read-out: LD50 (the source's name)
compound,measurement,setting,value
Cc1cc(=O)oc2cc(OCCn3c(C)nn(-c4ccc(Cl)cc4)c3=O)ccc12,inhibition of growth at 10 µM,SF-539 [1],70.5%
same,growth at 1 µM,MOLT-4,100%
same,GI50,SF-539 [2],4.06 µM
same,TGI,SF-539 [2],4.74 µM
same,CC50,SF-539 [2]; [18],> 1000 nM
same,growth at 0.01 µM,SNB-19,92%
same,growth at 0.01 µM,CAKI-1,97%
same,growth at 0.01 µM,HCT-15,98%
same,inhibition of growth at 10 µM,DU-145 [3],78.4%
same,inhibition of growth at 10 µM,SK-OV-3,58.9%
same,GI50,SF-268,1360 nM
same,TGI,SF-268,> 1000 nM
same,CC50,SF-268; [18],> 1000 nM
same,growth at 10 µM,BT-549 [4],64%
same,inhibition of growth at 10 µM,SNB-75 [5],79.6%
same,growth at 1 µM,T47D [6],89%
same,GI50,SR [7],4.97 µM
same,TGI,SR [7],6.67 µM
same,CC50,SR [7]; [18],> 1000 nM
same,CC50,SNB-75 [8],> 1000 nM
same,GI50,OVCAR-5,2190 nM
same,TGI,OVCAR-5,> 1000 nM
same,CC50,OVCAR-5; [18],> 1000 nM
same,growth at 0.1 µM,MDA-MB-231,88%
same,growth at 10 µM,[9],28%
same,growth at 1 µM,SNB-75 [10],74%
same,GI50,M14,2360 nM
same,TGI,M14,> 1000 nM
same,CC50,M14; [18],> 1000 nM
same,growth at 1 µM,BT-549 [11],89%
same,CC50,OVCAR-3 [12],> 1000 nM
same,growth at 0.01 µM,RPMI-8226,101%
same,inhibition of growth at 10 µM,OVCAR-3 [13],85.2%
same,growth at 0.1 µM,786-0,104%
same,growth at 1 µM,IGROV-1,93%
same,growth at 0.01 µM,SR [14],101%
same,growth at 100 µM,T47D [15],36%
same,growth at 100 µM,DU-145 [16],10%
same,growth at 1 µM,[17],76%
same,GI50,HL-60(TB),2800 nM
